Assay outcomes as filed in PubChem.
PLAP activator: human PLAP activation. purified PLAP enzyme, luminescent substrate read-out; stronger effect = higher value. hit rate 1.2% among 96,000. activation fold at 20 µM. AID 696; in the data active = activation fold above about 2
AP complement: orthogonal test for alternative complement pathway inhibitors; Human serum alternative complement pathway, LPS-coated ELISA, C3 deposition; tested in compound mixtures; inhibition, % at 5 µM; hit rate 0.08% among 62,000; AID 1235;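 active = inhibition above 30% in each of the two pooled mixtures holding the compound, so the lower value exceeds 30%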;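 also: 0% = serum in Mg-EGTA without compound and 100% = EDTA serum blank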
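Assay system: human serum alternative complement pathway, C3 deposition on LPS-coated wells; Dosing: 5 µM per compound in ten-compound mixtures; Detection: Anti-C3 ELISA, OD 450 nm; Buffer or medium: Mg2+-EGTA GVB++ buffer containing human serum at 1:15 dilution; Timing: 1 h at 37 °C; Replication: two different pools per compound.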
tolC growth inh: blocks growth of E. coli BW25113 tolC mutant | growth inhibition, % at 10 µM (by protocol) | hit rate 2.2% among 65,000 | OD615;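 active = growth inhibition at or above a cutoff equal to the mean over every tested compound plus 3 SD, cut at about 60% in these data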;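 also: growth measured after 20 h incubation at 37 °C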
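Test system – E. coli BW25113 ΔtolC::kan, tolC deletion mutant strain · Detection – OD at 615 nm · Buffer or medium – LB with kanamycin 50 µg/mL · Times – 20 h compound exposure of bacteria at 37 °C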
E coli WT exp: growth inhibitors of E. coli BW25113 wild type | OD600 absorbance | growth inhibition, % at 100 µM | AID 710 | hit rate 0.15% among 98,000;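 active = growth inhibition above about 50% at one test dose, limit read from the data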;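 also: growth measured after 20 h incubation at 37 °C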
HePTP inhibitor: blocks human HePTP tyrosine phosphatase; P35236; inhibition, % at 20 µM; hit rate 0.64% among 110,000; recombinant HePTP phosphatase activity, OD absorbance; in the data active = inhibition above about 50%;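 also: plate controls were vehicle for no effect and reference inhibitor for full effect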
Target sequence (P35236 whole entry, looked up): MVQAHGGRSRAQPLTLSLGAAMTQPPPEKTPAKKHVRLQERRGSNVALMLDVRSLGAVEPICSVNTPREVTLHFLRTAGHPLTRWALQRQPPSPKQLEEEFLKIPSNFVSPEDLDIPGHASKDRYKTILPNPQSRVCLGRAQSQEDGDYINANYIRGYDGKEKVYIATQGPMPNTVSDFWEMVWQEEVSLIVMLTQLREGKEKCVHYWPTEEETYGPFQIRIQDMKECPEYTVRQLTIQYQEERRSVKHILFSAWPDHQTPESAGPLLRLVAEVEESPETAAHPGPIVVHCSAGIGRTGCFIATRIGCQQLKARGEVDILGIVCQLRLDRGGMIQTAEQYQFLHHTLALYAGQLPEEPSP
Numbers without * were called inactive; x = no result given. Sampled rows, rich in hits. Any-hit rate of the full collection: about 2.3%.

SMILES	PLAP activator	AP complement	tolC growth inh	E coli WT exp	HePTP inhibitor
CCCCc1c(C)nn(-c2nnc3c4ccccc4n(CC)c3n2)c1C	1.3	6	75*	0	2
COCCOC(=O)c1c(C)oc2ccc(NS(=O)(=O)c3cc(Cl)ccc3Cl)cc12	x	x	x	x	-3
Clc1ccc2nc(CN3CCCc4ccccc43)cn2c1	1.6	16	61*	11	6
Cc1cccc(C(C)(C)C)c1OCCn1ccnc1	0.8	12	92*	14	1
CCCN(CCC)S(=O)(=O)c1ccc(C(=O)Nc2nnc(-c3cc(OC)cc(OC)c3)o2)cc1	2*	15	98*	-6	12
C=CCn1c(CSc2nc3sc4c(c3c(=O)[nH]2)CCCC4)n[nH]c1=S	x	x	x	x	11
CCOc1ccc(OCC)c(NC(=O)C2CCCN(S(=O)(=O)c3c(C)noc3C)C2)c1 (centres undefined)	1.1	2	-8	-7	2
CCCc1nc2sc3ccccc3c(=O)c2c(=O)n1Cc1ccco1	1	3	70*	10	16
O=C(Nc1ccccc1)c1ccc(N2CCN(c3ccccc3)CC2)c(S(=O)(=O)N2CCOCC2)c1	1.6	x	x	-14	x
COc1ccc(-c2nc(=NC(=O)c3ccco3)sn2-c2ccccc2)cc1	x	x	x	x	7
N#CC1=C(S)N=C(N)C(c2nc(-c3ccccc3)cs2)C12CCCCC2 (centres undefined)	2.2*	x	x	-8	x
CCCC(=Nc1cccc([N+](=O)[O-])c1)C1=C(O)CC(C)(C)CC1=O	x	x	x	x	61*
O=C(Nc1nnc(-c2cccs2)o1)c1cccc(Oc2ccccc2)c1	1.4	4	97*	29	3
CC/C(=C/C(=O)c1ccncc1)Nc1ccc(OC)cc1	x	x	x	x	-4
O=C1NC(=S)NC(=O)C1=Cc1ccc(OCc2ccc3ccccc3c2)c(Br)c1	x	x	x	x	52*
CSC1=C(C#N)C(c2ccco2)CC(=O)N1 (centres undefined)	x	x	x	x	0
FC(F)(F)c1cnc(Oc2ccc(-c3nnco3)cc2)c(Cl)c1	1.1	2	-5	9	3
CC(C)OCCCNc1ncnc2c1[nH]c1ccccc12	0.9	-4	100*	16	8
COc1ccc(S(=O)(=O)N(CCc2ccccc2)CC(=O)NCC2CCCO2)cc1 (centres undefined)	x	x	x	x	8
O=C(CSc1ncn(-c2ccccc2)n1)Nc1nc2c(s1)CCCC2	1	10	61*	-4	28
CSc1ccc(C=Nc2ccc(S(N)(=O)=O)cc2)cc1	x	x	x	x	7
CCOCCOC(=O)C1=C(C)NC2=C(C(=O)CCC2)C1c1ccccc1Cl (centres undefined)	x	x	x	x	0
O=C(Nc1cccc(NC(=O)c2ccccc2[N+](=O)[O-])c1)c1ccco1	x	x	x	x	-1
CCCCCOc1ccc(CSC(=N)N)cc1[N+](=O)[O-]	0.7	x	x	100*	x
Cc1cc(Nc2ccccc2)n(-c2nc3ccccc3[nH]2)n1	1.1	-9	95*	-10	-9
SMILES	PLAP activator	AP complement	tolC growth inh	E coli WT exp	HePTP inhibitor
CCCOc1ccc(C(=O)N2CCN(c3ccc(NC(=O)CC)cc3Cl)CC2)cc1	1.3	3	63*	-12	1
CCOc1ccc(C(=O)N2CCN(c3ccc([N+](=O)[O-])cc3Cl)CC2)cc1	x	x	x	x	-13
COc1cccc(OCCOc2ccccc2/C=C2/SC(=S)NC2=O)c1	x	x	x	x	1
O=C(O)CN1C(=O)/C(=C\c2ccc(OCc3ccc(Cl)cc3)cc2)SC1=S	x	x	x	x	13
COc1ccc(C/C(O)=C(\C#N)c2nc3ccccc3s2)cc1	0.9	6	74*	-7	-1
O=C(Cc1cccs1)Nc1nc2c(s1)CCCC2	0.9	9	49	16	4
Fc1ccc(C(c2nnnn2Cc2cccs2)N2CCN(C3CCCCC3)CC2)cc1 (centres undefined)	2.1*	13	-4	4	9
Cc1ccc2cc(C(c3nnnn3CC3CCCO3)N3CCc4ccccc4C3)c(=O)[nH]c2c1 (centres undefined)	1.5	9	14	12	0
O=C(NNc1ccccn1)C(=O)NNS(=O)(=O)c1ccc(Cl)cc1	2.4*	x	x	23	x
CCn1cc(C(=O)O)c(=O)c2cc(Br)ccc21	0.9	x	x	19	x
O=S(=O)(N=C(Nc1ccccn1)c1ccccc1)c1ccc(Cl)cc1	x	x	x	x	8
CCOC(=O)c1c(C)[nH]c(C(=O)OCC(=O)N2CCN(S(=O)(=O)c3ccccc3)CC2)c1C	1.3	4	-6	-9	0
Cn1c(SCc2nc3ccccc3[nH]2)nnc1-c1ccccn1	1.6	4	-6	-1	-3
Cc1cc(OCCCCn2ccnc2)cc(C)c1Cl	x	x	x	x	5
COc1ccc(S(=O)(=O)C(C#N)c2nc3ccccc3nc2N2CCCC(C)C2)cc1 (centres undefined)	1.4	11	68*	-5	14
FC(F)(F)c1cccc(N2CCN(c3nnnn3-c3ccccc3)CC2)c1	1.5	18	69*	1	12
CCCCn1c(NC(=O)CC)c(C#N)c2nc3ccccc3nc21	1	2	20	-11	38
O=C1CN(C(=O)c2cccc(Cl)c2)C(c2ccccc2Cl)c2cc(Br)ccc2N1 (centres undefined)	x	x	x	x	8
Cc1ccc(/C=C2/SC(=S)N(CCC(=O)N3c4ccccc4Sc4ccc(Cl)cc43)C2=O)cc1	x	x	x	x	3
CCOC(=O)CSc1nc2sc3c(c2c(=O)n1-c1ccccc1)CCCCC3	x	x	x	x	5
O=C(CSc1nc2ccccc2o1)Nc1ccccc1N1CCCCCC1	1	3	73*	-5	12
Cc1cc(C)nc(N2CCN(c3nnnn3-c3ccccc3)CC2)n1	1	27	-20	-5	6
O=C(CN1CCN(Cc2ccccc2F)C1=O)NCc1cccnc1	1	19	-12	6	9
CCc1ccc(C(=O)CN(C#N)c2nc(C)cc(C)n2)cc1	2.7*	x	x	-7	x
Cc1ccc(N=Nc2c(=O)[nH]n3c(=O)cc(C)[nH]c23)cc1	2.1*	x	x	-13	x
SMILES	PLAP activator	AP complement	tolC growth inh	E coli WT exp	HePTP inhibitor
Cc1ccc(C(=O)Nc2nc(COc3ccccc3)cs2)s1	1.1	-5	79*	-9	-6
CCN1C(=O)/C(=C\c2ccc(-c3ccc([N+](=O)[O-])cc3Br)o2)SC1=S	x	x	x	x	-8
Cc1cccc2cc(C(c3nnnn3CC3CCCO3)N3CCc4ccccc4C3)c(=O)[nH]c12 (centres undefined)	1.4	3	69*	2	7
CCCCOc1ccccc1Cn1c(=O)oc2ccc(C)cc21	1	x	70*	-1	x
CCCCNC(=O)Cn1c2c(c(-c3ccccc3Cl)cc1=O)CCC2	1.5	x	x	2	x
CC(=O)c1ccc(-n2c(-c3cc(-c4ccco4)[nH]n3)n[nH]c2=S)cc1	2.6*	x	x	3	x
